The CC50 is the concentration that lowers cell viability or growth by half.

Here are results for twelve compounds from ChEMBL document CHEMBL1150199, “Preparation, characterization, and antiviral activity of microbial metabolites of stemodin” (J Nat Prod, 1991).

Series [1] in a line: Cytotoxicity against african green monkey Vero cells after 66 hrs. It counts as cell-based. To be noted: chlorocebus sabaeus. In short, it runs like this:
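Confluent Vero monolayers in DMEM with 10% calf serum received triplicate serial dilutions of DMSO-dissolved samples at 1–100 µg/ml, with higher levels where needed. The cytotoxic concentration is reported as CD50.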

Series [2] deals with Human alphaherpesvirus 1. The series is described as follows: Antiviral activity against HSV1 in african green monkey Vero cells assessed as reduction in number of plaques after 66 hrs. It counts as functional, organism-based. The method, boiled down: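 Confluent Vero monolayers were seeded at 2 × 10^4 cells/well in DMEM with 10% calf serum. Samples were dissolved in DMSO, diluted in medium and added in triplicate at 100, 50, 20, 10, 5, 2 and 1 µg/ml, with 30 PFU HS-1 per well. Wells were incubated 66 h at 37° under ~15% CO2, then formaldehyde-fixed, crystal violet-stained and scored visually. The value is the lowest concentration giving the stated % plaque reduction.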

Series [3] has as its system Human alphaherpesvirus 1. The series is described as follows: Antiviral activity against HSV1 in african green monkey Vero cells assessed as reduction in number of plaques at 0.005 mg/ml after 66 hrs. It counts as functional. Also on record: scale not given: the % may be the effect or the level left. The method, boiled down:
(§1)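 Vero cells seeded at 2 × 10^4 per 200 µl well in DMEM with 10% calf serum, grown to confluence at 37° under ~15% CO2. Medium replaced with compound dilutions in triplicate, each well inoculated with 30 PFU HSV-1. Incubated 66 h, then formaldehyde-fixed and crystal violet-stained. Plaque reduction was scored visually.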

The subject of series [4] is Human alphaherpesvirus 1. The series is described as follows: Antiviral activity against HSV1 in african green monkey Vero cells assessed as reduction in number of plaques at 0.1 mg/ml after 66 hrs. It counts as functional. Also on record: scale not given: the % may be the effect or the level left. The method, boiled down:
as §1

Values after ≈ are worked out from the molar mass of the structure shown. Active and inactive are the calls of the source. The rule behind the calls is not given here.

`CC1(C)C[C@H](O)C[C@@]2(C)[C@H]1CC[C@H]1C[C@H]3C[C@]12CC[C@]3(C)O` [STEMODIN] had a CC50 at 66 h in series [1] of 40 µg/mL (≈ 131 µM).

In series [1], `C[C@@]1(CO)C[C@H](O)C[C@@]2(C)[C@H]1CC[C@@]1(O)C[C@H]3C[C@]12CC[C@]3(C)O` showed a CC50 at 66 h of 660 µg/mL (≈ 1950 µM). The outcome with Human alphaherpesvirus 1 [2] was inactive.

For the compound `C[C@@]1(CO)[C@H](O)CC[C@@]2(C)[C@H]1CC[C@H]1C[C@@H]3C[C@@]12CC[C@]3(O)CO` [APHIDICOLIN], it took 200 µg/mL (≈ 591 µM) to reach half-maximal cytotoxicity in series [1] (CC50 at 66 h). For the same compound, in the series with Human alphaherpesvirus 1 [3], the Activity turned out to be 100%.

Compound `CC1(C)C[C@H](O)C[C@@]2(C)[C@H]1C[C@H](O)[C@H]1C[C@H]3C[C@]12CC[C@]3(C)O` displayed a CC50 at 66 h in series [1] of 70 µg/mL (≈ 217 µM). The outcome with Human alphaherpesvirus 1 [2] was inactive.

Compound `CC1(C)C[C@H](O)C[C@@]2(C)[C@H]1CC[C@@]1(O)C[C@H]3C[C@]12CC[C@]3(C)O` showed a CC50 at 66 h in series [1] of 300 µg/mL (≈ 930 µM). Moreover, the Activity with Human alphaherpesvirus 1 [4] was determined as 93%.

In series [1], `CC1(C)C[C@H](O)C[C@@]2(C)[C@H]1C[C@@H](O)[C@H]1C[C@H]3C[C@]12CC[C@]3(C)O` registered a CC50 at 66 h of 200 µg/mL (≈ 620 µM). In the series with Human alphaherpesvirus 1 [4], the Activity was 33%.

`CC1(C)C[C@H](O)C[C@@]2(C)[C@H]1C[C@H](O)[C@@]1(O)C[C@H]3C[C@@]21CC[C@]3(C)O` came in with a CC50 at 66 h in series [1] of 40 µg/mL (≈ 118 µM). Further, the result with Human alphaherpesvirus 1 [2] was inactive.

`CC1(C)C[C@H](O)C[C@@]2(C)[C@H]1CC[C@H]1C[C@@]3(O)C[C@]12CC[C@]3(C)O` yielded a CC50 at 66 h in series [1] of 150 µg/mL (≈ 465 µM). Besides, the Activity in the series with Human alphaherpesvirus 1 [4] was 27%.

In turn, `C[C@@]1(CO)C[C@H](O)C[C@@]2(C)[C@H]1CC[C@H]1C[C@H]3C[C@]12CC[C@]3(C)O` gave a CC50 at 66 h in series [1] of 200 µg/mL (≈ 620 µM). Besides, the Activity with Human alphaherpesvirus 1 [4] turned out to be 67%.

On to `C[C@]1(CO)C[C@H](O)C[C@@]2(C)[C@H]1CC[C@H]1C[C@H]3C[C@]12CC[C@@]3(O)CO`, for which the CC50 at 66 h in series [1] was greater than 399 µg/mL.

`C[C@]1(CO)C[C@H](O)C[C@@]2(C)[C@H]1CC[C@H]1C[C@H]3C[C@]12CC[C@]3(C)O` registered a CC50 at 66 h in series [1] greater than 399 µg/mL.

Take `C[C@@]1(CO)C[C@H](O)C[C@@]2(C)[C@H]1CC[C@H]1C[C@H]3[C@H](O)[C@]12CC[C@]3(C)O`: the CC50 at 66 h in series [1] was found to be 70 µg/mL (≈ 207 µM). The result in the series with Human alphaherpesvirus 1 [2] was inactive.
